In ChEMBL document CHEMBL1135984, “Mechanism-based design of parasite-targeted artemisinin derivatives: synthesis and antimalarial activity of new diamine containing analogues” (J Med Chem, 2002):

Key:
Plasmodium falciparum [1] = experiment: In vitro inhibitory concentration against chloroquine-sensitive Plasmodium falciparum HB3; format: functional, organism-based
Summary of the method: (§1)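 48 h growth assay in human erythrocytes (2% parasitemia, 0.5% haematocrit) in RPMI 1640 with 25 mM HEPES, 32 mM NaHCO3 and 10% human serum, under 3% O2/4% CO2/93% N2 at 37 °C. DMSO stocks diluted in medium; triplicates. 0.5 μCi [3H]-hypoxanthine added at 24 h, uptake counted 24 h later. IC50 by probit interpolation of log dose–response versus drug-free controls.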

Plasmodium falciparum [2] = experiment: (§2) In vitro inhibitory concentration against chloroquine-resistant Plasmodium falciparum K1; format: functional, organism-based; summary of the method: as §1
Mus musculus [3] = species on record: Mus musculus; experiment: 90% effective dose against Plasmodium yoelii in mice (Mus musculus); format: functional
Mus musculus [4] = species on record: Mus musculus; experiment: 50% effective dose against Plasmodium yoelii in mice (Mus musculus); format: functional
Mus musculus [5] = experiment: 50% effective dose for antimalarial activity (in vivo) against Plasmodium berghei; format: functional
Summary of the method: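 Male Swiss albino mice, 18-22 g, infected ip with 10^7 P. berghei NS parasitized erythrocytes. Dosed ip or orally once daily for 4 days from the day of infection, in methanol/PBS/DMSO (2:5:3 v/v). Parasitemia read the day after the last dose. ED50 (50% suppression versus vehicle controls) taken from a plot of log dose against parasitemia.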

Plasmodium falciparum [6] = experiment: as §2; format: functional, organism-based; summary of the method: as §1; remark: listed apart in the source

Work on `C[C@H]1[C@@H](OCc2ccc(CN3CCN(c4ccc(C(F)(F)F)cc4)CC3)cc2)O[C@@H]2OC3(C)CCC4[C@H](C)CC[C@@H]1[C@]42OO3` (single isomer, unassigned) yielded an IC50 (Plasmodium falciparum [1]) of 8.1 nM and an IC50 (Plasmodium falciparum [2]) of 12.5 nM.

Compound `C[C@H]1[C@@H](CCN2CCOCC2)O[C@@H]2OC3(C)CCC4[C@H](C)CC[C@@H]1[C@]42OO3` (single isomer, unassigned) has an IC50 (Plasmodium falciparum [2]) of 4.22 nM.

`C[C@H]1[C@@H](CCN2CCN(c3ccc(Cl)cc3)CC2)O[C@@H]2O[C@]3(C)CC[C@H]4[C@H](C)CC[C@@H]1[C@@]24OO3` gave an IC50 (Plasmodium falciparum [2]) of 8.16 nM.

`C[C@H]1[C@@H](CCN2CCCCC2)O[C@@H]2OC3(C)CCC4[C@H](C)CC[C@@H]1[C@]42OO3` (single isomer, unassigned) was tested, and the IC50 (Plasmodium falciparum [2]) was 4.83 nM.

In the case of `C[C@H]1[C@@H](OCc2ccc(CN3CCN(c4ccccc4)CC3)cc2)O[C@@H]2OC3(C)CCC4[C@H](C)CC[C@@H]1[C@]42OO3` (single isomer, unassigned), the IC50 (Plasmodium falciparum [2]) is reported as 8.2 nM.

Work on `C[C@H]1[C@H](OC(=O)CCC(=O)[O-])O[C@@H]2O[C@@]3(C)CC[C@H]4[C@H](C)CC[C@@H]1[C@@]24OO3.[Na+]` [SODIUM ARESUNATE] yielded an ED90 (Mus musculus [3]) of 100 mg/kg and an ED50 (Mus musculus [4]) of 1.6 mg/kg.

`C[C@@H]1CC[C@H]2[C@@H](C)C(=O)O[C@@H]3O[C@@]4(C)CC[C@@H]1[C@]32OO4` [ARTEMISININ] gave an IC50 (Plasmodium falciparum [2]) of 12.5 nM.

`C[C@H]1[C@@H](OCc2ccc(CN3CCN(Cc4ccccc4)CC3)cc2)O[C@@H]2O[C@]3(C)CC[C@H]4[C@H](C)CC[C@@H]1[C@@]24OO3` showed an IC50 (Plasmodium falciparum [1]) of 1.8 nM and an IC50 (Plasmodium falciparum [2]) of 3.8 nM.

`CCCN(CCC)CC[C@H]1O[C@@H]2O[C@]3(C)CC[C@H]4[C@H](C)CC[C@@H]([C@H]1C)[C@@]24OO3` gave an IC50 (Plasmodium falciparum [2]) of 7.51 nM.

`C[C@H]1[C@@H](OCc2ccc(CN3CCN(c4ccc(F)cc4)CC3)cc2)O[C@@H]2OC3(C)CCC4[C@H](C)CC[C@@H]1[C@]42OO3` (single isomer, unassigned) gave an IC50 (Plasmodium falciparum [1]) of 2.3 nM and an IC50 (Plasmodium falciparum [2]) of 6.3 nM.

For `C[C@H]1[C@@H](CCN2CCN(c3ccc([N+](=O)[O-])cc3)CC2)O[C@@H]2OC3(C)CCC4[C@H](C)CC[C@@H]1[C@]42OO3` (single isomer, unassigned), the ED90 (Mus musculus [3]) was greater than 10 mg/kg, the ED50 (Mus musculus [4]) was less than 10 mg/kg and the IC50 (Plasmodium falciparum [2]) was 4.29 nM.

In the case of `C[C@H]1[C@@H](OCc2cccc(CN3CCN(c4ccc(F)cc4)CC3)c2)O[C@@H]2OC3(C)CCC4[C@H](C)CC[C@@H]1[C@]42OO3` (single isomer, unassigned), the IC50 (Plasmodium falciparum [1]) is reported as 12.6 nM and the IC50 (Plasmodium falciparum [2]) is reported as 12.6 nM.

In the case of `C[C@H]1[C@@H](CCN2CCN(c3cccc(C(F)(F)F)c3)CC2)O[C@@H]2OC3(C)CCC4[C@H](C)CC[C@@H]1[C@]42OO3` (single isomer, unassigned), the ED90 (Mus musculus [3]) is reported as less than 10 mg/kg, the ED50 (Mus musculus [4]) is reported as less than 10 mg/kg and the ED50 (Mus musculus [5]) is reported as 3.12 mg/kg. It also gave an IC50 (Plasmodium falciparum [2]) of 6.19 nM.

In the case of `C[C@H]1[C@@H](OCc2cccc(CN3CCN(c4ccc([N+](=O)[O-])cc4)CC3)c2)O[C@@H]2OC3(C)CCC4[C@H](C)CC[C@@H]1[C@]42OO3` (single isomer, unassigned), the IC50 (Plasmodium falciparum [1]) is reported as 4.3 nM and the IC50 (Plasmodium falciparum [2]) is reported as 4.3 nM.

In the case of `C[C@H]1[C@@H](CCN2CCN(c3ccc(F)cc3)CC2)O[C@@H]2OC3(C)CCC4[C@H](C)CC[C@@H]1[C@]42OO3` (single isomer, unassigned), the ED90 (Mus musculus [3]) is reported as 10 mg/kg, the ED50 (Mus musculus [4]) is reported as less than 10 mg/kg and the IC50 (Plasmodium falciparum [2]) is reported as 5.96 nM.

Compound `C[C@H]1[C@@H](OCc2cccc(CN3CCN(c4cccc(C(F)(F)F)c4)CC3)c2)O[C@@H]2OC3(C)CCC4[C@H](C)CC[C@@H]1[C@]42OO3` (single isomer, unassigned) has an IC50 (Plasmodium falciparum [2]) of 22.5 nM.

`C[C@H]1[C@@H](OCc2cccc(CN3CCN(c4ccc(Cl)cc4)CC3)c2)O[C@@H]2OC3(C)CCC4[C@H](C)CC[C@@H]1[C@]42OO3` (single isomer, unassigned) was tested, and the IC50 (Plasmodium falciparum [2]) was 13.3 nM.

Work on `C[C@H]1[C@@H](OCc2ccc(CN3CCN(c4ccc([N+](=O)[O-])cc4)CC3)cc2)O[C@@H]2OC3(C)CCC4[C@H](C)CC[C@@H]1[C@]42OO3` (single isomer, unassigned) yielded an IC50 (Plasmodium falciparum [2]) of 138 nM.

`C[C@H]1[C@@H](CCN2CCN(c3ccccc3)CC2)O[C@@H]2OC3(C)CCC4[C@H](C)CC[C@@H]1[C@]42OO3` (single isomer, unassigned) gave an ED90 (Mus musculus [3]) greater than 10 mg/kg, an ED50 (Mus musculus [4]) of less than 10 mg/kg and an IC50 (Plasmodium falciparum [2]) of 3.15 nM.

`C[C@H]1[C@@H](CCN2CCN(Cc3ccccc3)CC2)O[C@@H]2OC3(C)CCC4[C@H](C)CC[C@@H]1[C@]42OO3` (single isomer, unassigned) was tested, and the ED90 (Mus musculus [3]) was greater than 10 mg/kg, the ED50 (Mus musculus [4]) was less than 10 mg/kg and the IC50 (Plasmodium falciparum [2]) was 4.22 nM.

Work on `CO[C@H]1O[C@@H]2O[C@@]3(C)CC[C@H]4[C@H](C)CC[C@@H]([C@H]1C)[C@@]24OO3` [ARTEMETHER] yielded an IC50 (Plasmodium falciparum [1]) of 9.2 nM, an IC50 (Plasmodium falciparum [2]) of 6.5 nM and an IC50 (Plasmodium falciparum [6]) of 7.94 nM.

`C[C@H]1[C@@H](OCc2cccc(CN3CCN(c4ccccc4)CC3)c2)O[C@@H]2OC3(C)CCC4[C@H](C)CC[C@@H]1[C@]42OO3` (single isomer, unassigned) was tested, and the IC50 (Plasmodium falciparum [1]) was 3.4 nM and the IC50 (Plasmodium falciparum [2]) was 6.6 nM.
